Results from ChEMBL document CHEMBL5252539, “In vitro biological evaluation of new antimycobacterial salicylanilide-tuftsin conjugates” (Eur J Med Chem, 2017).
In brackets after ≈: the same amount, converted by molar mass. Activity calls are given as the source filed them. No cut-off for these calls is given here. *1 amine or outer side, *2 acyl side, *3 side chain or, on linkers, in order; H or OH if unused. Where a SMILES comes first, the peptide text is derived from it. [ ]: non-standard residue; d: D form. The star is where a group is joined. X1 = C/C(=N\OCC(=O)[*:2])c1ccc(N[*:1])cc1; Benzoyl(5-Br-2-OH) = O=C(c1cc(Br)ccc1O)*; Palmitoyl = CCCCCCCCCCCCCCCC(=O)*; Decanoyl = CCCCCCCCCC(=O)*

How the values were obtained:
[1] = system: Mycobacteroides abscessus; assay: Antimycobacterial activity against Mycobacterium abscessus ATCC 19977 assessed as reduction in bacterial growth after 7 days by serial dilution method; type: functional; settings: ATCC 19977, 168 h, time 7 day
Outline: (§1)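 MIC determined in Sula semisynthetic medium, pH 6.5, 1 week incubation. Growth inhibition confirmed by plating on Löwenstein-Jensen solid medium and counting CFU. Bacteria inoculated without drug served as growth control.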

[2] = system: Mycobacterium tuberculosis; assay: Antimycobacterial activity against Mycobacterium tuberculosis H37Rv ATCC 27294 assessed as reduction in colony forming unit after 28 days by serial dilution method; type: functional, organism-based; settings: time 28.0 day
Outline: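 After the 4-week MIC incubation in Sula semisynthetic medium (pH 6.5), growth inhibition confirmed by plating on Löwenstein-Jensen solid medium and counting colony forming units.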

[3] = system: Mycobacteroides abscessus; assay: Antimycobacterial activity against Mycobacterium abscessus ATCC 19977 assessed as reduction in colony forming unit after 7 days by serial dilution method; type: functional, organism-based; settings: time 7.0 day; outline: as §1
MONO-MAC-6 = assay: Cytostatic activity against human MONO-MAC-6 cells assessed as reduction in cell viability incubated for 24 hrs by MTT assay; type: functional, cell-based; settings: MONO-MAC-6, 24 h
Outline: (§2)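 MTT viability assay after 24 h exposure of MonoMac6 human monocytic cells or HepG2 human hepatocellular carcinoma cells. Top concentration 200 μM. IC50 taken from dose-response curves as the concentration reducing viability to 50% of maximal.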

HepG2 = assay: Cytostatic activity against human HepG2 cells assessed as reduction in cell viability incubated for 24 hrs by MTT assay; type: functional, cell-based; settings: HepG2, 24 h; outline: as §2
[4] = Selectivity index, ratio of IC50 for cytostatic activity against human MONO-MAC-6 cells to MIC for antimycobacterial activity against Mycobacterium tuberculosis H37Rv ATCC 27294; type: toxicity, cell-based; settings: read-out: Selectivity Index
Outline: (§3)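 MTT assay on MonoMac6 or HepG2 cells after 24 h exposure, top concentration 200 µM. SI = IC50 (µM)/MIC (µM) against H37Rv from the 4-week Sula medium assay.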

[5] = Selectivity index, ratio of IC50 for cytostatic activity against human HepG2 cells to MIC for antimycobacterial activity against Mycobacterium tuberculosis H37Rv ATCC 27294; type: toxicity, cell-based; settings: read-out: Selectivity Index; outline: as §3
[6] = Stability in rat liver lysosomal homogenate assessed as drug degradation at 50 uM and measured upto 24 hrs by HPLC-MS analysis; type: ADME, subcellular, Lysosome; settings: tissue homogenate
Outline: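 Conjugates incubated in rat liver lysosomal homogenate. Reaction mixtures sampled at 5 min, 1 h, 2 h, 4 h, 8 h and 24 h and analysed by HPLC-MS (chromatograms and mass spectra) to identify intact conjugate, fragments and cleavage sites.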

[7] = system: Mycobacterium tuberculosis; assay: […] antimycobacterial activity against Mycobacterium tuberculosis H37Rv ATCC 27294 infected in human MONO-MAC-6 cells assessed as reduction in colony forming unit at 125 uM for 6 days by colony counting based analysis; type: functional, organism-based; settings: time 6.0 day
Outline: (§4)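 MonoMac6 monolayers infected with H37Rv, then treated with compound at 125 or 250 µM for 3 days. Treatment repeated with fresh compound solution for another 3 days. Intracellular bacteria quantified as CFU against untreated infected cells.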

[8] = system: Mycobacterium tuberculosis; assay: […] antimycobacterial activity against Mycobacterium tuberculosis H37Rv ATCC 27294 infected in human MONO-MAC-6 cells assessed as reduction in colony forming unit at 250 uM for 6 days by colony counting based analysis; type: functional, organism-based; settings: time 6.0 day; outline: as §4
[9] = system: Mycobacterium tuberculosis; assay: Antimycobacterial activity against Mycobacterium tuberculosis H37Rv ATCC 27294 assessed as reduction in bacterial growth after 21 days by serial dilution method; type: functional; settings: H37Rv ATCC 27294, 504 h, time 21 day
Outline: (§5)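 Broth MIC in Sula semisynthetic medium, pH 6.5; 4-week incubation, with 21-day values […] where indicated. Drug-free inoculated bacteria served as growth control. MIC also expressed as drug content (µg/mL) = MIC (µM) × average SAL molar mass × number of SAL per conjugate / 1000.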

[10] = system: Mycobacterium tuberculosis; assay: Antimycobacterial activity against Mycobacterium tuberculosis H37Rv ATCC 27294 assessed as reduction in bacterial growth after 28 days by serial dilution method; type: functional; settings: H37Rv ATCC 27294, 672 h, time 28 day; outline: as §5
[11] = Cytotoxicity against mouse bone marrow derived macrophages assessed as reduction in cell viability incubated for 48 hrs by MTT assay; type: toxicity, cell-based, Macrophage
Outline: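 Murine bone marrow-derived macrophages exposed for 48 h, viability by MTT. Highest concentration tested 100 µM. IC50 taken from dose-response curves.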

[12] = Selectivity index, ratio of IC50 for cytotoxicity against mouse bone marrow derived macrophages to MIC for antimycobacterial activity against Mycobacterium tuberculosis H37Rv ATCC 27294; type: toxicity; settings: read-out: Selectivity Index
Outline: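 Murine bone marrow-derived macrophages exposed for 48 h, top concentration 100 µM. Viability read by MTT and IC50 taken from dose-response curves. SI = IC50/MIC against H37Rv.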

[13] = Stability of the compound in Sula's semisynthetic medium containing 10% DMSO assessed as free salicylanilide formation at pH 6.5 at 2 mg/ml after 4 weeks at 37 degree C by reverse phase HPLC analysis
Outline: (§6)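 Conjugate incubated in Sula semisynthetic medium (pH 6.5) at 37 °C for 4 weeks. Decomposition to free salicylanilide and 2-hydroxyacetyl-tuftsin derivative followed by analytical RP-HPLC and mass spectrometry.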

[14] = Stability of the compound in Sula's semisynthetic medium containing 10% DMSO assessed as 2-hydroxyacetyl-tuftsin derivative formation at pH 6.5 at 2 mg/ml after 4 weeks at 37 degree C by reverse phase HPLC analysis; outline: as §6
[15] = Retention time of the compound by RP-HPLC analysis; type: physicochemical
Outline: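 Analytical RP-HPLC on a C18 column (5 μm, 100 Å, 4.6 × 150 mm). Eluent A 0.1% TFA in water, eluent B 0.1% TFA in acetonitrile-water 80:20. Gradient 0% B for 5 min, to 60% B at 15 min, to 100% B at 25 min. Flow 1 mL/min, detection at 220 nm.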

SMILES | MIC [1] | Activity [2] | Activity [3] | IC50 (MONO-MAC-6) | IC50 (HepG2) | selectivity ratio [4] | selectivity ratio [5] | Stability [6] | Activity [7] | Activity [8] | MIC [9] | MIC [10] | IC50 at 48 h [11] | selectivity ratio [12] | Stability [13] | Stability [14] | Retention_time [15]
CCCCCCCCCC(=O)NCCCC[C@H](NC(=O)[C@@H]1CCCN1C(=O)[C@H](CCCCN)NC(=O)[C@@H](NC(=O)CO/N=C(\C)c1ccc(NC(=O)c2cc(Br)ccc2O)cc1)[C@@H](C)O)C(=O)NCC(N)=O ({Benzoyl(5-Br-2-OH)}-[X1]TKPK(Decanoyl)G-NH2) | 186 µM (≈ 200 µg/mL) | Active | Active | 72.6 µM | 55.8 µM | 0.4 | 0.3 | Unstable | Active | Active | 186 µM (≈ 200 µg/mL) | – | – | – | – | – | –
CC(=O)c1ccc(NC(=O)c2cc(Br)ccc2O)cc1 | 59.8 µM (≈ 20 µg/mL) | Active | Active | 18.6 µM | 15.9 µM | 2.5 | 2.1 | – | – | – | – | 7.5 µM (≈ 2.51 µg/mL) | 76.5 µM | 10.2 | – | – | –
C/C(=N\OCC(=O)NCC(=O)N[C@@H](Cc1ccccc1)C(=O)N[C@@H](CC(C)C)C(=O)NCC(=O)N[C@H](C(=O)N[C@@H](CCCCN)C(=O)N1CCC[C@@H]1C(=O)N[C@H](CCCCN)C(=O)NCC(=O)N[C@@H](C(=O)N[C@H](CCCCN)C(=O)N1CCC[C@H]1C(=O)N[C@H](CCCCN)C(=O)NCC(=O)N[C@@H](C(=O)N[C@@H](CCCCN)C(=O)N1CCC[C@@H]1C(=O)N[C@H](CCCCN)C(=O)NCC(=O)N[C@@H](C(=O)N[C@H](CCCCN)C(=O)N1CCC[C@H]1C(=O)N[C@H](CCCCN)C(=O)NCC(N)=O)[C@H](C)O)[C@H](C)O)[C@H](C)O)[C@@H](C)O)c1ccc(NC(=O)c2cc(Br)ccc2O)cc1 | – | Active | Active | – | – | – | – | – | inactive | Active | – | – | – | – | Stable | Stable | –
C/C(=N\OCC(=O)N[C@H](C(=O)N[C@@H](CCCCN)C(=O)N1CCC[C@H]1C(=O)N[C@@H](CCCCN)C(=O)NCC(N)=O)[C@@H](C)O)c1ccc(NC(=O)c2cc(Br)ccc2O)cc1 ({Benzoyl(5-Br-2-OH)}-[X1]TKPKG-NH2) | 174 µM (≈ 160 µg/mL) | Active | Active | > 200 µM | > 200 µM | > 9.2 | > 9.2 | Unstable | Active | Active | – | 21.8 µM (≈ 20 µg/mL) | > 100 µM | 4.6 | – | – | 15.6 min
CCCCCCCCCCCCCCCC(=O)NCCCC[C@H](NC(=O)[C@@H]1CCCN1C(=O)[C@H](CCCCN)NC(=O)[C@@H](NC(=O)CNC(=O)[C@H](CCCCN)NC(=O)[C@@H]1CCCN1C(=O)[C@H](CCCCN)NC(=O)[C@@H](NC(=O)CNC(=O)[C@H](CCCCN)NC(=O)[C@@H]1CCCN1C(=O)[C@H](CCCCN)NC(=O)[C@@H](NC(=O)CO/N=C(\C)c1ccc(NC(=O)c2cc(Br)ccc2O)cc1)[C@@H](C)O)[C@@H](C)O)[C@@H](C)O)C(=O)NCC(=O)N[C@H](C(=O)N[C@@H](CCCCN)C(=O)N1CCC[C@H]1C(=O)N[C@@H](CCCCN)C(=O)NCC(N)=O)[C@@H](C)O ({Benzoyl(5-Br-2-OH)}-[X1]TKPKGTKPKGTKPK(Palmitoyl)GTKPKG-NH2) | 74.3 µM (≈ 200 µg/mL) | Active | Active | 20.9 µM | 40.4 µM | 0.3 | 0.5 | Unstable | Active | Active | 74.3 µM (≈ 200 µg/mL) | – | – | – | – | – | 17.3 min
CCCCCCCCCCCCCCCC(=O)NCCCC[C@H](NC(=O)[C@@H]1CCCN1C(=O)[C@H](CCCCN)NC(=O)[C@@H](NC(=O)CO/N=C(\C)c1ccc(NC(=O)c2cc(Br)ccc2O)cc1)[C@@H](C)O)C(=O)NCC(N)=O ({Benzoyl(5-Br-2-OH)}-[X1]TKPK(Palmitoyl)G-NH2) | 173 µM (≈ 200 µg/mL) | Active | Active | 53.8 µM | 23.2 µM | 0.3 | 0.1 | Unstable | Active | Active | 173 µM (≈ 200 µg/mL) | – | – | – | – | – | –
C/C(=N\OCC(=O)NCC(=O)N[C@@H](Cc1ccccc1)C(=O)N[C@@H](CC(C)C)C(=O)NCC(=O)N[C@H](C(=O)N[C@@H](CCCCN)C(=O)N1CCC[C@H]1C(=O)N[C@@H](CCCCN)C(=O)NCC(=O)N[C@H](C(=O)N[C@@H](CCCCN)C(=O)N1CCC[C@H]1C(=O)N[C@@H](CCCCN)C(=O)NCC(=O)N[C@H](C(=O)N[C@@H](CCCCN)C(=O)N1CCC[C@H]1C(=O)N[C@@H](CCCCN)C(=O)NCC(=O)N[C@H](C(=O)N[C@@H](CCCCN)C(=O)N1CCC[C@H]1C(=O)N[C@@H](CCCCN)C(=O)NCC(N)=O)[C@@H](C)O)[C@@H](C)O)[C@@H](C)O)[C@@H](C)O)c1ccc(NC(=O)c2cc(Br)ccc2O)cc1 | – | – | – | 86.6 µM | 112 µM | 0.6 | 0.8 | Unstable | – | – | – | – | 92.1 µM | 0.7 | – | – | 15.7 min
CCCCCCCCCCCCCCCC(=O)NCCCC[C@H](NC(=O)[C@@H]1CCCN1C(=O)[C@H](CCCCN)NC(=O)[C@@H](NC(=O)CO/N=C(\C)c1ccc(NC(=O)c2cc(Br)ccc2O)cc1)[C@@H](C)O)C(=O)NCC(=O)N[C@H](C(=O)N[C@@H](CCCCN)C(=O)N1CCC[C@H]1C(=O)N[C@@H](CCCCN)C(=O)NCC(=O)N[C@H](C(=O)N[C@@H](CCCCN)C(=O)N1CCC[C@H]1C(=O)N[C@@H](CCCCN)C(=O)NCC(=O)N[C@H](C(=O)N[C@@H](CCCCN)C(=O)N1CCC[C@H]1C(=O)N[C@@H](CCCCN)C(=O)NCC(N)=O)[C@@H](C)O)[C@@H](C)O)[C@@H](C)O ({Benzoyl(5-Br-2-OH)}-[X1]TKPK(Palmitoyl)GTKPKGTKPKGTKPKG-NH2) | 74.3 µM (≈ 200 µg/mL) | Active | Active | 16.5 µM | 37.6 µM | 0.2 | 0.4 | Unstable | Active | Active | – | 92.9 µM (≈ 250 µg/mL) | 20.4 µM | 0.2 | – | – | 18.4 min
